Measured values published in ChEMBL document CHEMBL2046400, “Design, synthesis and antitumor activities of novel bis-aryl ureas derivatives as Raf kinase inhibitors” (Bioorg Med Chem, 2012).

Experiments:
[1] = tested on: BGC-823; experiment: Antiproliferative activity against human BGC823 cells after 72 hrs by MTT assay; assay type: functional, cell-based; details: BGC-823, 72 h
Summary of the method: (§1)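 RPMI-1640 with 10% fetal calf serum, 37 °C, 5% CO₂, 95% humidity. Cells seeded at 5.0 × 10³/well and grown 24 h, then exposed 72 h to a range of compound concentrations. MTT (5 mg/ml solution) added for a further 4 h at 37 °C. Formazan crystals dissolved and absorbance read at 570 nm. Each compound tested three times per cell line. IC50 reported as mean ± SD of three independent experiments.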

[2] = tested on: MDA-MB-231; experiment: Antiproliferative activity against human MDA-MB-231 cells after 72 hrs by MTT assay; assay type: functional, cell-based; details: MDA-MB-231, 72 h; summary of the method: as §1
[3] = tested on: SMMC-7721; experiment: Antiproliferative activity against human SMMC7721 cells after 72 hrs by MTT assay; assay type: functional, cell-based; details: SMMC-7721, 72 h; summary of the method: as §1
[4] = molecular target: T1, RAF proto-oncogene serine/threonine-protein kinase (Homo sapiens, UniProt P04049); experiment: Inhibition of C-Raf kinase-mediated phosphorylation of Mek using [33P]gammaATP after 20 mins by scintillation counting
Summary of the method: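 The reaction was started with [γ-³³P]ATP (about 500 cpm/pmol) and run 20 min at 30 °C. It was then spotted onto a phosphocellulose mat, washed in 1% phosphoric acid, and counted by scintillation.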

[5] = molecular target: Fibroblast growth factor receptor 1 (Homo sapiens) (UniProt P11362); experiment: Inhibition of FGFR1 at 10 uM
[6] = molecular target: Mast/stem cell growth factor receptor Kit (Homo sapiens) (UniProt P10721); experiment: Inhibition of c-KIT at 10 uM
[7] = molecular target: Platelet-derived growth factor receptor alpha (Homo sapiens) (UniProt P16234); experiment: Inhibition of PDGFRalpha at 10 uM
[8] = molecular target: Tyrosine-protein kinase JAK2 (Homo sapiens) (UniProt O60674); experiment: Inhibition of JAK2 at 10 uM
[9] = Inhibition of Abl at 10 uM
[10] = molecular target: Focal adhesion kinase 1 (Homo sapiens) (UniProt Q05397); experiment: Inhibition of PTK2 at 10 uM
[11] = molecular target: Tyrosine-protein kinase Fyn (Homo sapiens) (UniProt P06241); experiment: Inhibition of FYN at 10 uM
[12] = molecular target: T1, RAF proto-oncogene serine/threonine-protein kinase; experiment: Inhibition of c-Raf at 10 uM
[13] = molecular target: Hepatocyte growth factor receptor (Homo sapiens) (UniProt P08581); experiment: Inhibition of c-MET at 10 uM
[14] = molecular target: Macrophage colony-stimulating factor 1 receptor (Homo sapiens) (UniProt P07333); experiment: Inhibition of FMS at 10 uM
[15] = molecular target: Serine/threonine-protein kinase PLK1 (Homo sapiens) (UniProt P53350); experiment: Inhibition of PLK1 at 10 uM
[16] = molecular target: RAC-alpha serine/threonine-protein kinase (Homo sapiens) (UniProt P31749); experiment: Inhibition of AKT1 at 10 uM
[17] = molecular target: Receptor-type tyrosine-protein kinase FLT3 (Homo sapiens) (UniProt P36888); experiment: Inhibition of FLT3 at 10 uM
[18] = Inhibition of PKA at 10 uM
[19] = molecular target: Cyclin-dependent kinase 2 (Homo sapiens) (UniProt P24941); experiment: Inhibition of CDK2 at 10 uM
[20] = molecular target: Angiopoietin-1 receptor (Homo sapiens) (UniProt Q02763); experiment: Inhibition of TIE2 at 10 uM
[21] = molecular target: Vascular endothelial growth factor receptor 2 (Homo sapiens) (UniProt P35968); experiment: Inhibition of VEGFR2 at 10 uM
[22] = molecular target: Inhibitor of nuclear factor kappa-B kinase subunit beta (Homo sapiens) (UniProt O14920); experiment: Inhibition of IKKbeta at 10 uM
[23] = molecular target: Tyrosine-protein kinase SYK (Homo sapiens) (UniProt P43405); experiment: Inhibition of SYK at 10 uM
[24] = molecular target: Vascular endothelial growth factor receptor 2 (Homo sapiens) (UniProt P35968); experiment: Inhibition of KDR at 10 uM

T1 sequence (P04049 whole entry): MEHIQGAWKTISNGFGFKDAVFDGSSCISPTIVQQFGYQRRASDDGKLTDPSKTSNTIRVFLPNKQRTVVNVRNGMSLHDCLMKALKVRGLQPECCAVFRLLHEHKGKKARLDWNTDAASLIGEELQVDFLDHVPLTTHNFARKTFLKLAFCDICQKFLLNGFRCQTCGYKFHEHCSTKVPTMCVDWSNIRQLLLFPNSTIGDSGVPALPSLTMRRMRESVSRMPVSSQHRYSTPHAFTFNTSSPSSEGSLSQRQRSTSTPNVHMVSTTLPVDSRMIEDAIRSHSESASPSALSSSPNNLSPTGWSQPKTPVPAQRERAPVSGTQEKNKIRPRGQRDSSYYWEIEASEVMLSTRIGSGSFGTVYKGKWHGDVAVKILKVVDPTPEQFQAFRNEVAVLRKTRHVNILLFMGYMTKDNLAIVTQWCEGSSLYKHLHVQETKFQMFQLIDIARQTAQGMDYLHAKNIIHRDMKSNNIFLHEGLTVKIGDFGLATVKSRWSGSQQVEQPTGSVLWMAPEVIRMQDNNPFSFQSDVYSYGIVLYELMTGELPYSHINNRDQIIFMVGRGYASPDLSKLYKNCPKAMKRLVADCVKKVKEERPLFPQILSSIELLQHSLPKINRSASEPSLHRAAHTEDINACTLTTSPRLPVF
Chain of Vascular endothelial growth factor receptor 2 (Homo sapiens) (P35968 whole entry): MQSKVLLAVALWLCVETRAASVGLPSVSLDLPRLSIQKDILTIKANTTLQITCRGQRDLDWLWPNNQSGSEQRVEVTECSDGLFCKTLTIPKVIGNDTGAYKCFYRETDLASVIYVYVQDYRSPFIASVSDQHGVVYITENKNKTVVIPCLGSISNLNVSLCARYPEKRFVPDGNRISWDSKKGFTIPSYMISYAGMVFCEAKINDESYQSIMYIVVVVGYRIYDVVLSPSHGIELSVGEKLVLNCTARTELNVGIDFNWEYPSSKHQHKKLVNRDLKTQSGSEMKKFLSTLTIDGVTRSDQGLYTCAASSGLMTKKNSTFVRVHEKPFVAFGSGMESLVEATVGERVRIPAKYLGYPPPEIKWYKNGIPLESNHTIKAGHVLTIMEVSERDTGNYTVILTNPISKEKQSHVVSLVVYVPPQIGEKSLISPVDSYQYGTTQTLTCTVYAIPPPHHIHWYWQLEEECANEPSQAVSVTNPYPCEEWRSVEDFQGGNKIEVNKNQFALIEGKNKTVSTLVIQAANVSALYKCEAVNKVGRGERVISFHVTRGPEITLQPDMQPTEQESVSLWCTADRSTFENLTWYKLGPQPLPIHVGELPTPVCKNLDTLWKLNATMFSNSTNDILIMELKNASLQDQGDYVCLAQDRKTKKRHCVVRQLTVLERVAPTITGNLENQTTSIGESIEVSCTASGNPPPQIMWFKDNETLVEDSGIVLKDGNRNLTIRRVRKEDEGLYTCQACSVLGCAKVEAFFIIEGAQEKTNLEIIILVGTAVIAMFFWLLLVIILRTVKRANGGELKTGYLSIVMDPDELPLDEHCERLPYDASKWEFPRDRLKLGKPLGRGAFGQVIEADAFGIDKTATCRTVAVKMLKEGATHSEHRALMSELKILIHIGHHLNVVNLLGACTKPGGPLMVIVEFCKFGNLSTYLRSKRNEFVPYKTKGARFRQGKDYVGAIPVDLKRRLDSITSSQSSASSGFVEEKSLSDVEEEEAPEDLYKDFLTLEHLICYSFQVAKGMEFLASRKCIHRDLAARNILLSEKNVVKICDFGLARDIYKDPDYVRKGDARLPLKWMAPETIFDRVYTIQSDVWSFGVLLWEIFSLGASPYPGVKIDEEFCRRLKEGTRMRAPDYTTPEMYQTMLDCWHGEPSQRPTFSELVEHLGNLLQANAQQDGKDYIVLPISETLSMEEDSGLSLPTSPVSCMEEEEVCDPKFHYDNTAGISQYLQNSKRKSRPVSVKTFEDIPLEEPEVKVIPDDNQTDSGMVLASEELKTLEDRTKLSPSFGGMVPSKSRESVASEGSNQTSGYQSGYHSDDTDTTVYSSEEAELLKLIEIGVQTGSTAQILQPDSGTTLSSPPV
Chain of Platelet-derived growth factor receptor alpha (Homo sapiens) (P16234 whole entry): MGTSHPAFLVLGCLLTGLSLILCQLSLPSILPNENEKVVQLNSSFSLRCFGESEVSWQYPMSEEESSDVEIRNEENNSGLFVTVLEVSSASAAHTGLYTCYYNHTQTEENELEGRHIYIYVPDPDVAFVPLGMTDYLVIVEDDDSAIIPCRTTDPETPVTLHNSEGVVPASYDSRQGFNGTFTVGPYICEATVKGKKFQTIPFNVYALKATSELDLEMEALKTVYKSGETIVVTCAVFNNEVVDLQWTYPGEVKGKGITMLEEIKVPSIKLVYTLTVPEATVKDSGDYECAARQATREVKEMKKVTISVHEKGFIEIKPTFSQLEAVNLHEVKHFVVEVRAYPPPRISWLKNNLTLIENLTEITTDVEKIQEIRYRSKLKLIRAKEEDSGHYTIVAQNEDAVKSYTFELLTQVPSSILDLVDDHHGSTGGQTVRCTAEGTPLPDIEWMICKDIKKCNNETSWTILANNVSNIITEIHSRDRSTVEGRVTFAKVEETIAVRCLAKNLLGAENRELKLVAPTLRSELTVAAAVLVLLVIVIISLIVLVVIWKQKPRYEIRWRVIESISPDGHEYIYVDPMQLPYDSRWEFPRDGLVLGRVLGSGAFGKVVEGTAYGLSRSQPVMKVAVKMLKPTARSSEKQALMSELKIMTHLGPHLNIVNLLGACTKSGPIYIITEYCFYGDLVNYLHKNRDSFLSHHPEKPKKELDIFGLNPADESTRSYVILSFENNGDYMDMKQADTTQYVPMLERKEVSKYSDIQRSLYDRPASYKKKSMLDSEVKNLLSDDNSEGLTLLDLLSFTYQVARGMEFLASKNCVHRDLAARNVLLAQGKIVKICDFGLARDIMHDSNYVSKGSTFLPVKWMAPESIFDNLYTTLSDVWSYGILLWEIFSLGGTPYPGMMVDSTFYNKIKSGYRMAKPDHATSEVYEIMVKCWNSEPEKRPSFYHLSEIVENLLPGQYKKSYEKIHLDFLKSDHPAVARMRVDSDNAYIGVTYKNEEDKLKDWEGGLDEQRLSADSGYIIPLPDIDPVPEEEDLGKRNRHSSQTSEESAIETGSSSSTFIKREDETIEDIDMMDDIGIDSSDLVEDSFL
Chain of RAC-alpha serine/threonine-protein kinase (Homo sapiens) (P31749 whole entry): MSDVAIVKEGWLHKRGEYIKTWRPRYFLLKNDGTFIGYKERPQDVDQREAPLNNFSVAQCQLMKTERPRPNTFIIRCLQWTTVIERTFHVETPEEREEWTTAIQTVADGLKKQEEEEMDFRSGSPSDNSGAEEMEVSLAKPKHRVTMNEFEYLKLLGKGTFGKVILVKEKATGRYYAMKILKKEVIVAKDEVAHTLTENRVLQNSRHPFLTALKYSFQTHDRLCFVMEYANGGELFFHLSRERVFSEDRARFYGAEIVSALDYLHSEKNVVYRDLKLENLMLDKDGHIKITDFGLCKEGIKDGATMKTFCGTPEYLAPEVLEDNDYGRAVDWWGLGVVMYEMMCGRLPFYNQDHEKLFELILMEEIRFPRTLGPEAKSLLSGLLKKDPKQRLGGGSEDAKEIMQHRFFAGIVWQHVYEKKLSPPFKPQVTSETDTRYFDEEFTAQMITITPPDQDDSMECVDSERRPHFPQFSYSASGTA
Chain of Fibroblast growth factor receptor 1 (Homo sapiens) (P11362 22-822 limits assumed): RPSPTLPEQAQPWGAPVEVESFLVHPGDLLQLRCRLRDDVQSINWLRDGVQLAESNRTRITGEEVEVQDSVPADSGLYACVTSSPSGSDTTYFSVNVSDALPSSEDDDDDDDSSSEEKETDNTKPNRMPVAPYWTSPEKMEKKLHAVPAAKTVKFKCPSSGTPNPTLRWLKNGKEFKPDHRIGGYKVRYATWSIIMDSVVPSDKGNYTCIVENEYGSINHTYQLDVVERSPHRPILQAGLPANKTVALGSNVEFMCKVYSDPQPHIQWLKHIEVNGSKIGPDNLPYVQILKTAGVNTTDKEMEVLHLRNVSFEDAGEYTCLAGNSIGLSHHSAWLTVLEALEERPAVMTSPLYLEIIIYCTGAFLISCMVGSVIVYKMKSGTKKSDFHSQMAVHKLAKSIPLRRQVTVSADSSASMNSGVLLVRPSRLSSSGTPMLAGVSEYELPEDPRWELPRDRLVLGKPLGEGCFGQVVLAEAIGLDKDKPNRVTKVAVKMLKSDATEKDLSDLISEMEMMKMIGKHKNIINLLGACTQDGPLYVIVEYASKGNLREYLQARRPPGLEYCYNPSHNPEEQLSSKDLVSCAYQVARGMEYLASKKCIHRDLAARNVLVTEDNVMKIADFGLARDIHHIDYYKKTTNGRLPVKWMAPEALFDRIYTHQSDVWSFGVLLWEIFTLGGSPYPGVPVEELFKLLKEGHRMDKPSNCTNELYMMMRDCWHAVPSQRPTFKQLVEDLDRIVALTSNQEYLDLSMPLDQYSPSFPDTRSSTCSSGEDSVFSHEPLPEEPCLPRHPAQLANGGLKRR
Chain of Serine/threonine-protein kinase PLK1 (Homo sapiens) (P53350 whole entry): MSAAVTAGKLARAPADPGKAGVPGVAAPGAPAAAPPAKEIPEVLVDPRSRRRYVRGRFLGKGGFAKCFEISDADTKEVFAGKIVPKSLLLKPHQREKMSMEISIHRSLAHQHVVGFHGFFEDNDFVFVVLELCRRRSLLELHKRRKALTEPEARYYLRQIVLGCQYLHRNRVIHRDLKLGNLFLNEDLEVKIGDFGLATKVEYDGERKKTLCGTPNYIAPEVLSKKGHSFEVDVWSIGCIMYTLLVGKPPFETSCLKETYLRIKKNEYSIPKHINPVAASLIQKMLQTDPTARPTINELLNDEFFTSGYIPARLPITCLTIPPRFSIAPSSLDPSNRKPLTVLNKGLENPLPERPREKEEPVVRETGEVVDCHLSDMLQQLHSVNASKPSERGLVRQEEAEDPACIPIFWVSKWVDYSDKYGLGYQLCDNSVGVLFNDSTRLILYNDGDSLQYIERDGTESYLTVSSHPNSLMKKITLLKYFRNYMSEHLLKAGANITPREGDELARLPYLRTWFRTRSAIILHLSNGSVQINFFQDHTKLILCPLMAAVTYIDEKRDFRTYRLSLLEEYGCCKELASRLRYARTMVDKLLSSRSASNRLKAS

O=C(Nc1ccc(Oc2ccnc(-c3ncc(C(F)(F)F)[nH]3)c2)cc1)Nc1cccc(C(F)(F)F)c1
IC50 [1]: 26.2 µM | IC50 [2]: 10.7 µM | IC50 [3]: 11.7 µM | IC50 [4]: 0.0878 µM

Cc1ccc(NC(=O)Nc2ccc(Oc3ccnc(-c4ncc(C(F)(F)F)[nH]4)c3)cc2Cl)cc1C(F)(F)F
IC50 [1]: 33.4 µM | IC50 [2]: 10.1 µM | IC50 [3]: 8.38 µM | IC50 [4]: 0.0467 µM

O=C(Nc1ccc(Oc2ccnc(-c3ncc(C(F)(F)F)[nH]3)c2)cc1Cl)Nc1cc(C(F)(F)F)ccc1Cl
IC50 [1]: 14.2 µM | IC50 [2]: 7.03 µM | IC50 [3]: 5.29 µM | IC50 [4]: 0.0359 µM

O=C(Nc1ccc(Cl)c(C(F)(F)F)c1)Nc1ccc(Oc2ccnc(-c3ncc(C(F)(F)F)[nH]3)c2)cc1Cl
IC50 [1]: 11.1 µM | IC50 [2]: 3.77 µM | IC50 [3]: 6.52 µM | IC50 [4]: 0.0221 µM

O=C(Nc1cccc(C(F)(F)F)c1)Nc1ccc(Oc2ccnc(-c3ncc(C(F)(F)F)[nH]3)c2)cc1Cl
IC50 [1]: 23.2 µM | IC50 [2]: 14.2 µM | IC50 [3]: 9.72 µM | IC50 [4]: 0.0648 µM

O=C(Nc1ccc(Oc2ccnc(-c3ncc(C(F)(F)F)[nH]3)c2)cc1)Nc1ccc(F)c(Cl)c1
IC50 [1]: 15.7 µM | IC50 [2]: 11.3 µM | IC50 [3]: 9.69 µM | IC50 [4]: 0.0692 µM

O=C(Nc1ccc(Oc2ccnc(-c3ncc(C(F)(F)F)[nH]3)c2)cc1)Nc1ccc(Br)cc1F
IC50 [1]: 66.8 µM | IC50 [2]: 25.4 µM | IC50 [3]: 44.6 µM | IC50 [4]: 0.0815 µM

O=C(Nc1ccc(Oc2ccnc(-c3ncc(C(F)(F)F)[nH]3)c2)cc1)Nc1ccc(Cl)c(Cl)c1
IC50 [1]: 10.7 µM | IC50 [2]: 2.03 µM | IC50 [3]: 3.06 µM | IC50 [4]: 0.0131 µM

CNC(=O)c1cc(Oc2ccc(NC(=O)Nc3ccc(Cl)c(C(F)(F)F)c3)cc2)ccn1 [SORAFENIB]
IC50 [1]: 10.9 µM | IC50 [2]: 7.18 µM | IC50 [3]: 6.23 µM

O=C(Nc1ccc(F)c(C(F)(F)F)c1)Nc1ccc(Oc2ccnc(-c3ncc(C(F)(F)F)[nH]3)c2)cc1Cl
IC50 [1]: 17.7 µM | IC50 [2]: 8.21 µM | IC50 [3]: 5.72 µM | IC50 [4]: 0.0777 µM

COc1cc(NC(=O)Nc2ccc(Oc3ccnc(-c4ncc(C(F)(F)F)[nH]4)c3)cc2Cl)cc(OC)c1OC
IC50 [1]: > 100 µM | IC50 [2]: > 100 µM | IC50 [3]: > 100 µM

O=C(Nc1ccc(Oc2ccnc(-c3ncc(C(F)(F)F)[nH]3)c2)cc1)Nc1ccc(Cl)c(C(F)(F)F)c1
IC50 [1]: 13.2 µM | inhibition [5]: 20.2% | inhibition [6]: 23.9% | IC50 [2]: 1.21 µM | inhibition [7]: 0% | inhibition [8]: 0% | inhibition [9]: 44.3% | inhibition [10]: 4.9% | inhibition [11]: 0.4% | inhibition [12]: 95.3% | inhibition [13]: 2.2% | inhibition [14]: 50.8% | inhibition [15]: 8.7% | inhibition [16]: 11.7% | inhibition [17]: 17.7% | inhibition [18]: 1.3% | inhibition [19]: 7.8% | inhibition [20]: 27.5% | IC50 [3]: 1.38 µM | inhibition [21]: 36.8% | inhibition [22]: 5.6% | IC50 [4]: 0.0106 µM | inhibition [23]: 20.4% | inhibition [24]: 3.5%

O=C(Nc1ccc(Oc2ccnc(-c3ncc(C(F)(F)F)[nH]3)c2)cc1)Nc1cc(C(F)(F)F)ccc1Cl
IC50 [1]: 18.4 µM | IC50 [2]: 7.83 µM | IC50 [3]: 6.84 µM | IC50 [4]: 0.0759 µM

Cc1cc(NC(=O)Nc2ccc(Oc3ccnc(-c4ncc(C(F)(F)F)[nH]4)c3)cc2)no1
IC50 [1]: 97.7 µM | IC50 [2]: 44.8 µM | IC50 [3]: 87.7 µM | IC50 [4]: 0.148 µM

O=C(Nc1ccc(F)cc1)Nc1ccc(Oc2ccnc(-c3ncc(C(F)(F)F)[nH]3)c2)cc1
IC50 [1]: 23.7 µM | IC50 [2]: 38.7 µM | IC50 [3]: 36.2 µM | IC50 [4]: 0.0949 µM

O=C(Nc1ccc(Oc2ccnc(-c3ncc(C(F)(F)F)[nH]3)c2)cc1)Nc1ccc2c(c1)OCO2
IC50 [1]: > 100 µM | IC50 [2]: 63.2 µM | IC50 [3]: 92.4 µM

Cc1cccc(Cl)c1NC(=O)Nc1ccc(Oc2ccnc(-c3ncc(C(F)(F)F)[nH]3)c2)cc1
IC50 [1]: 84 µM | IC50 [2]: 76.6 µM | IC50 [3]: 57.9 µM | IC50 [4]: 0.12 µM

COc1ccc(NC(=O)Nc2ccc(Oc3ccnc(-c4ncc(C(F)(F)F)[nH]4)c3)cc2)cc1
IC50 [1]: > 100 µM | IC50 [2]: 95.4 µM | IC50 [3]: > 100 µM

O=C(Nc1ccc(Cl)c(Cl)c1)Nc1ccc(Oc2ccnc(-c3ncc(C(F)(F)F)[nH]3)c2)cc1Cl
IC50 [1]: 12.7 µM | IC50 [2]: 1.77 µM | IC50 [3]: 2.49 µM | IC50 [4]: 0.0165 µM
